In assay [1] the test system is MCF‐7 hormone receptor‐positive breast cancer cell line. Put plainly: Resazurin cytotoxicity assay, MCF7. The format is cell-based. The note with it: for IC50: read-out: IC50 MCF7; for SI (MCF7): selectivity index versus nontumorigenic MCF12A. A digest of the protocol:
(§1)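 Cells were seeded at 5.0 × 10^3 per well and left to attach overnight at 37 °C, 9% CO2, then treated with test compound for 96 h. A […] resazurin solution was added for 2–4 h at 37 °C and fluorescence read at ex 560/em 590 nm. Assays were run in triplicate, and IC50 was obtained by nonlinear regression.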

Assay [2] relates to MDA‐MB‐231 triple‐negative breast cancer (TNBC) cell line. Put plainly: Resazurin cytotoxicity assay, MDA-MB-231. The format is cell-based. The note with it: for IC50: read-out: IC50 MDA‐MB231; for SI (MDA‐MB231): selectivity index versus nontumorigenic MCF12A. The procedure, abridged: as §1
Another assay relates to HCC70 TNBC cell line. Put plainly: Resazurin cytotoxicity assay, HCC70. The format is cell-based. The note with it: for IC50: read-out: IC50 HCC70; for SI (HCC70): selectivity index versus nontumorigenic MCF12A. The procedure, abridged: as §1
Assay [3] concerns S. aureus ATCC 12600. The assay can be described thus: Antibacterial resazurin assay, S. aureus. The format is cell-based, Staphylococcus aureus. The following applies: for MIC: Staphylococcus aureus, ATCC12600, 6 h, read-out: MIC S. aureus; for MIC S. aureus: resazurin, 6 h, mean ± SD. The procedure, abridged:
(§2)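 Twofold dilutions of test compound (100–0.78 μM) were incubated with mid-log bacteria in LB broth at 37 °C for 6 h. Precultures were grown in LB for P. aeruginosa, S. aureus and E. coli, and in TSB for A. baumannii and K. pneumoniae. Cultures were diluted 1:1000, except S. aureus at 1:500. Resazurin (0.13 mg mL−1 solution) was added for 15–30 min and fluorescence read at 560/590 nm. Assays were run in duplicate with novobiocin and nalidixic acid controls, and MIC was fitted by nonlinear regression.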

Assay [4] deals with nontumorigenic breast epithelial cell line MCF12A. The assay can be described thus: Resazurin cytotoxicity assay, MCF12A. It is filed as cell-based. The note with it: Homo sapiens, MCF-12A, 96 h, read-out: IC50 MCF12A. The procedure, abridged:
as §1

Another assay relates to P. aeruginosa ATCC 27853. The assay can be described thus: Antibacterial resazurin assay, P. aeruginosa. It is filed as cell-based, Pseudomonas aeruginosa. The following applies: for MIC: Pseudomonas aeruginosa, ATCC27853, 6 h, read-out: MIC P. aeruginosa; for MIC P. aeruginosa: resazurin, 6 h, mean ± SD. A digest of the protocol: as §2
For assay [5], the system named is E. coli ATCC 10536. Put plainly: Antibacterial resazurin assay, E. coli. The format is cell-based, Escherichia coli. The note with it: for MIC: Escherichia coli, ATCC10536, 6 h, read-out: MIC E. coli; for MIC E. coli: resazurin, 6 h, mean ± SD. A digest of the protocol: as §2
For another assay, the system named is A. baumannii ATCC 19606. The assay can be described thus: Antibacterial resazurin assay, A. baumannii. It is filed as cell-based, Acinetobacter baumannii. The following applies: for MIC: Acinetobacter baumannii, ATCC19606, 6 h, read-out: MIC A. baumannii; for MIC A. baumannii: resazurin, 6 h, mean ± SD. A digest of the protocol:
as §2

A further assay concerns HeLa cells. Put plainly: Cytotoxicity against HeLa cells. It is filed as cell-based. The following applies: Homo sapiens, read-out: IC50 HeLa cell.
Assay [6] deals with K. pneumoniae ST512‐K30BO. Put plainly: Antibacterial resazurin assay, drug-resistant K. pneumoniae. It is filed as cell-based, Klebsiella pneumoniae. The note with it: 6 h; for MIC: Klebsiella pneumoniae, read-out: MIC K. pneumoniae; for MIC K. pneumoniae: resazurin, drug‐resistant ST512 strain, sixth column pair of SI-15. The procedure, abridged:
as §2

The test system of assay [7] is E. coli ATCC 10536. Put plainly: Time-kill kinetics, E. coli. It is filed as cell-based, Escherichia coli. The following applies: at 1x and 4x MICs, up to 5 h. A digest of the protocol: (§3)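 At 0.5, 1, 2, 3, 4 and 5 h, samples were pelleted, resuspended in 10 mM MgSO4 and serially diluted tenfold. Dilutions were spotted on LB agar for 16 h at 37 °C, and growth was compared visually with the untreated control.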

The subject of assay [8] is S. aureus ATCC 12600. Put plainly: Time-kill kinetics, S. aureus. The format is cell-based, Staphylococcus aureus. The following applies: at 1x and 4x MICs, up to 5 h. The procedure, abridged: as §3
Setting [9] is: resazurin, 96 h, mean ± SD (n = 3).

Converted amounts (≈) assume the structure as drawn. Read-outs that look alike come from different tables or passages of the source.

Turning to `N.N.[Cl][Pt][Cl]` [Cisplatin, reference compound], the IC50 in [1] (setting [9]) was determined as 4.4 ± 1.2 µM; in assay [2] (setting [9]) it was 18.1 ± 1.2 µM; with HCC70 TNBC cell line (setting [9]), 2.6 ± 1.2 µM. For the same compound, in [1], the “SI (MCF7)” value was determined as 2.5. Besides, the “SI (MDA‐MB231)” value in assay [2] came out at 0.6. Further, in the assay on HCC70 TNBC cell line, the “SI (HCC70)” value came out at 4.5.

As to `C[C@@H](N)[C@H](O)CCCCCCCC(=O)CCCCCCCCCCCCCC[C@@H](O[C@@H]1O[C@H](CO)[C@H](O)[C@H](O)[C@H]1O)[C@@H](C)N` [Compound 2, rhizochalin], the IC50 worked out at 2.43 ± 1.17 µM in [1] (Homo sapiens, MCF7, 96 h); 4.25 ± 1.28 µM in assay [4]; 4.59 ± 1.22 µM in assay [2] (Homo sapiens, MDA-MB-231, 96 h); 7.11 µM with HeLa cells; 1.94 ± 1.13 µM with HCC70 TNBC cell line (Homo sapiens, HCC70, 96 h). Further, the “SI (MCF7)” value in [1] was determined as 1.8. Also, the MIC with S. aureus ATCC 12600 [3] worked out at 3.64 ± 0.47 µM (≈ 2.3 µg/mL); with P. aeruginosa ATCC 27853, 3.84 ± 0.82 µM (≈ 2.43 µg/mL); in the assay with E. coli ATCC 10536 [5], 6.15 ± 0.04 µM (≈ 3.89 µg/mL); with A. baumannii ATCC 19606, 6.29 ± 0.02 µM (≈ 3.98 µg/mL); in assay [6], 8.52 ± 3.1 µM (≈ 5.39 µg/mL). Besides, the “SI (MDA‐MB231)” value in assay [2] came out at 1.0. In addition, in the assay on HCC70 TNBC cell line, the “SI (HCC70)” value is recorded as 2.2.

Regarding `CC(N)C(O)CCCCCCCCCCCCCCC(=O)CCCCCCCC(O)C(C)N` (stereo not shown) [Compound 2b, rhizochalinin], the IC50 was 21.4 ± 1.2 µM in [1] (setting [9]), 6.78 ± 1.3 µM in [2] (setting [9]) and 4.97 ± 1.2 µM in the assay with HCC70 TNBC cell line (setting [9]). For the same compound, in assay [1], the “SI (MCF7)” value came out at 1.0. For the same compound, in the assay with P. aeruginosa ATCC 27853, the “MIC P. aeruginosa” value is over 50 µM. Besides, the “MIC E. coli” value with E. coli ATCC 10536 [5] was 49.1 ± 3.42 µM (≈ 23.1 µg/mL). For the same compound, the “SI (MDA‐MB231)” value in [2] turned out to be 3.1. In addition, the “MIC A. baumannii” value against A. baumannii ATCC 19606 came to 55.7 ± 0.85 µM (≈ 26.2 µg/mL). Besides, the “SI (HCC70)” value with HCC70 TNBC cell line is 4.2. Moreover, the “MIC K. pneumoniae” value in assay [6] is 23.78 ± 0.15 µM (≈ 11.2 µg/mL).

For `CCn1cc(C(=O)O)c(=O)c2ccc(C)nc21` [Nalidixic acid, reference compound], the MIC in the assay on P. aeruginosa ATCC 27853 amounted to 0.17 ± 0.01 µM (≈ 0.0395 µg/mL); in the assay on E. coli ATCC 10536 [5] it was 0.47 ± 0.22 µM (≈ 0.109 µg/mL); in the assay on A. baumannii ATCC 19606, 1.28 ± 0.92 µM (≈ 0.297 µg/mL); in assay [6], 28.8 ± 1.09 µM (≈ 6.7 µg/mL). For the same compound, the “Bactericidal endpoint, E. coli, in words” value with E. coli ATCC 10536 [7] was “did not achieve bactericidal endpoints”.

For `CO[C@@H]1[C@@H](OC(N)=O)[C@@H](O)[C@H](Oc2ccc3c(O)c(NC(=O)c4ccc(O)c(CC=C(C)C)c4)c(=O)oc3c2C)OC1(C)C` [Novobiocin, reference compound], the MIC in the assay on S. aureus ATCC 12600 [3] was 0.002 ± 0.002 µM (≈ 0.00123 µg/mL). For the same compound, the “Bactericidal endpoint, S. aureus, in words” value with S. aureus ATCC 12600 [8] is listed as “did not achieve bactericidal endpoints”.

On to oceanin [Compound 4b], for which the IC50 in [1] (setting [9]) came to 8.39 ± 1.39 µM; in assay [2] (setting [9]), 6.36 ± 1.4 µM; in the assay with HCC70 TNBC cell line (setting [9]) it was 117 ± 1.4 µM. For the same compound, in [1], the “SI (MCF7)” value amounted to 7.9. Besides, the “MIC S. aureus” value in the assay on S. aureus ATCC 12600 [3] was over 50 µM. In the assay on P. aeruginosa ATCC 27853, the “MIC P. aeruginosa” value is over 50 µM. Besides, in the assay on E. coli ATCC 10536 [5], the “MIC E. coli” value is over 50 µM. In assay [2], the “SI (MDA‐MB231)” value was 10.4. In addition, the “MIC A. baumannii” value in the assay with A. baumannii ATCC 19606 was over 50 µM. Besides, the “SI (HCC70)” value in the assay on HCC70 TNBC cell line turned out to be 0.6. Also, in [6], the “MIC K. pneumoniae” value is over 50 µM.

On to pentaperbenzoyl oceanin [Compound 4c], for which the “MIC S. aureus” value against S. aureus ATCC 12600 [3] was over 50 µM. For the same compound, in the assay on P. aeruginosa ATCC 27853, the “MIC P. aeruginosa” value is over 50 µM. The “MIC E. coli” value in the assay on E. coli ATCC 10536 [5] was over 50 µM. Moreover, the “MIC A. baumannii” value against A. baumannii ATCC 19606 is over 50 µM. In assay [6], the “MIC K. pneumoniae” value is over 50 µM.

As for “pentaperbenzoyl rhizochalinin C [Compound 3c]”, the “MIC S. aureus” value against S. aureus ATCC 12600 [3] is over 50 µM. Also, in the assay on P. aeruginosa ATCC 27853, the “MIC P. aeruginosa” value is over 50 µM. Moreover, the “MIC E. coli” value against E. coli ATCC 10536 [5] is over 50 µM. In addition, the “MIC A. baumannii” value with A. baumannii ATCC 19606 was over 50 µM. For the same compound, the “MIC K. pneumoniae” value in [6] was over 50 µM.

As to rhizochalinin C [Compound 3b], the IC50 in assay [1] (setting [9]) was 26.4 ± 1.2 µM; in assay [2] (setting [9]) it was 6.78 ± 1.2 µM; with HCC70 TNBC cell line (setting [9]), 6.43 ± 1.1 µM. In assay [1], the “SI (MCF7)” value is reported as 1.1. Further, the “MIC S. aureus” value against S. aureus ATCC 12600 [3] was over 50 µM. Besides, in the assay on P. aeruginosa ATCC 27853, the “MIC P. aeruginosa” value was over 50 µM. Also, the “MIC E. coli” value against E. coli ATCC 10536 [5] was over 50 µM. Also, in assay [2], the “SI (MDA‐MB231)” value is recorded as 4.3. Moreover, the “MIC A. baumannii” value with A. baumannii ATCC 19606 was over 50 µM. The “SI (HCC70)” value in the assay on HCC70 TNBC cell line is on record as 4.5. In addition, the “MIC K. pneumoniae” value in assay [6] is over 50 µM.

With “tetraperbenzoyl rhizochalinin [Compound 2c]”, the “MIC S. aureus” value in the assay on S. aureus ATCC 12600 [3] is over 50 µM. Also, in the assay with P. aeruginosa ATCC 27853, the “MIC P. aeruginosa” value was over 50 µM. Moreover, the “MIC E. coli” value against E. coli ATCC 10536 [5] was over 50 µM. In the assay with A. baumannii ATCC 19606, the “MIC A. baumannii” value is over 50 µM. Also, the “MIC K. pneumoniae” value in assay [6] is over 50 µM.

(Values after article PMC12640659 (Chemmedchem, 2025).)
